Source: PubChem BioAssay
PAD4 FP inh: PAD4 (human) enzyme inhibition. Q9UM07. actives 0.41% (n = 330,000). AID 485272. recombinant PAD4, RCA probe fluorescence polarization. inhibition, % at 6.36 µM;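 active = percent inhibition above a cutoff equal to the mean of all tested compounds plus 3 SD, cut at about 15% in these data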;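 note: 0% = PAD4 with RCA probe and DMSO and 100% = probe without PAD4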
TDP2 absorb: blocks human TDP2 phosphodiesterase activity | O95551 | recombinant TDP2, T5PNP hydrolysis, p-nitrophenol absorbance 415 nm | inhibition, % at 12.8 µM | actives 0.34% (n = 370,000) | AID 720702;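 active = inhibition above the mean of all tested compounds plus 3 SD, set per campaign, cut at about 25% in these data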;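 note: 0% = DMSO with enzyme and 100% = buffer with substrate but no TDP2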
Target sequence (O95551 whole entry, looked up): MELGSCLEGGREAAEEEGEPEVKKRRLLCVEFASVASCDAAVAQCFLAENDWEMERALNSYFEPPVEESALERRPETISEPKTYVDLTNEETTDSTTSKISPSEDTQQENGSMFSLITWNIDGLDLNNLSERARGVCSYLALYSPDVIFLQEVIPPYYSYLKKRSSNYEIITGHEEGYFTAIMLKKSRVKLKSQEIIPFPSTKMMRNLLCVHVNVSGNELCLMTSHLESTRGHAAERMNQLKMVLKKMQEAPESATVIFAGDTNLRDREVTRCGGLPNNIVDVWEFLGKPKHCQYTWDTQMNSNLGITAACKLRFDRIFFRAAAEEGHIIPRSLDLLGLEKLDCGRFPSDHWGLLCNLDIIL
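test system = human TDP2 enzyme | input = TDP2 enzyme at 120 nM final | medium = 50 mM Tris-HCl pH 7.5 with Mg2+, KCl, DTT, BSA | also added = T5PNP substrate, 5 mM | times = 2 h at 37 °C | technique = epi absorbance | benchmarks = high control without enzyme, low control DMSO plus TDP2 | replication = each compound tested once, singlicate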
TCR-CD3 inh: blocks the human TCR-CD3 interaction; actives 0.37% (n = 360,000); TAMRA-labeled TCR probe fluorescence, biochemical; inhibition, % at 9.4 µM; AID 651800; in the data active = inhibition above about 19%;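 note: recombinant mutant TCR 2C K166C tagged with TAMRA read by polarization; 0% = receptor in buffer alone and 100% = receptor with positive control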
SIAE primary: blocks human sialic acid acetylesterase; Q9HAT2; SIAE FP-Rh probe binding, fluorescence polarization; inhibition, % at 9.66 µM; actives 0.69% (n = 370,000); AID 1053197;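 active = inhibition above a cutoff: mean of compounds within the control limits plus 3 SD of those, cut at about 17% in these data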;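 note: 0% = plate median of compound wells and 100% = probe without SIAE protein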
ABHD4 inh: ABHD4 (mouse) inhibition, primary FP screen. Q8VD66. purified mABHD4, FP-Rh probe fluorescence polarization. AID 720543. actives 0.54% (n = 370,000). inhibition, % at 8.92 µM;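 active = inhibition exceeding the mean over every tested compound plus 3 SD, cut at about 30% in these data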;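 note: 0% = plate median of compound wells and 100% = S159A mutant with DMSO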
Target sequence (Q8VD66 whole entry, looked up): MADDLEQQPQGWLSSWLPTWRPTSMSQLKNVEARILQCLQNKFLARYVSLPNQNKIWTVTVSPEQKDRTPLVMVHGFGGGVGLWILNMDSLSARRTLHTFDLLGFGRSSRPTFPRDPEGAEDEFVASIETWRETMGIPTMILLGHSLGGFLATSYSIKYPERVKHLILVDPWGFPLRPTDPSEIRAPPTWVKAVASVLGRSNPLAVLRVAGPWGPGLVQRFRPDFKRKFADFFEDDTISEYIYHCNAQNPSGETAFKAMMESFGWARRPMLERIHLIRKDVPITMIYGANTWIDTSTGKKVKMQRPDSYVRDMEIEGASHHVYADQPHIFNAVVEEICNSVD
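Doses – 8.92 µM, single dose · Material – wild-type mouse ABHD4 protein · Replication – single well per compound (singlicate) · Measure – percent inhibition of probe binding, normalized to plate controls · Schedule – 45 min compound pre-incubation plus 60 min probe step, 25 °C · Detection – fluorescence polarization with parallel and perpendicular emission, 525/598 nm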
HTRA1 inhibitor: HTRA1 (human) protease inhibition | inhibition, % at 5.96 µM | recombinant HTRA1, FP-rhodamine activity-based probe, fluorescence polarization | actives 0.5% (n = 340,000) | Q92743; in the data active = inhibition above about 36%;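 note: 0% = enzyme with DMSO and 100% = wells lacking enzyme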
SIAE confirm: confirmation of human SIAE inhibitors; shares compounds with SIAE primary; SIAE FP-Rh activity-based probe, fluorescence polarization; inhibition, % at 9.66 µM; actives 13% (n = 2,300);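 active = mean inhibition of the replicates above the hit cutoff set in the primary screen, cut at about 17% in these data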;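 note: 0% = SIAE with DMSO and probe and 100% = probe without SIAE; inhibitors lower polarization as more probe stays unbound to SIAE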
An asterisk follows results filed as active; / = no result given. This is a sample that favours compounds with a hit; in the whole collection about 2% have one here.

SMILES | PAD4 FP inh | TDP2 absorb | TCR-CD3 inh | SIAE primary | ABHD4 inh | HTRA1 inhibitor | SIAE confirm
Cc1cc(C)c(S(=O)(=O)N2CCOC23CCN(S(C)(=O)=O)CC3)c(C)c1 | / | -4 | -3 | 1 | 1 | -3 | /
O=C(NCC1CC1)c1ccc(Nc2nc3ccc(Br)cc3[nH]2)cc1 | 0 | 0 | 4 | 25* | 23 | -11 | 7
CCNS(=O)(=O)c1ccc(NC(=S)NCC2CCCO2)cc1 (centres undefined) | -4 | 2 | 4 | 3 | -2 | 0 | /
CC(C)c1ccc(OCC(=O)NC2CC(C)(C)NC(C)(C)C2)c(Br)c1 | -5 | 3 | 9 | 18* | 3 | 3 | -4
O=C(c1ccccc1F)N1CCN(c2ccccc2)CC1 | -3 | 13 | 2 | 17* | -7 | -2 | 0
Nc1[nH]c(C(=O)c2ccccc2)c(-c2cccc3ccccc23)c1C(=O)c1c(-c2ccccc2)[nH]c2ccccc12 | / | -4 | / | 3 | 2 | / | /
CC[n+]1ccc(C[n+]2ccccc2)c2ccccc21 | -8 | 10 | -2 | 20* | 6 | -4 | 22*
COc1ccc(C(=O)OCC(=O)c2c[nH]c3ccccc23)cc1OC | -7 | 3 | -2 | 1 | 0 | -12 | /
CCCCCn1cc(CCC(=O)Nc2ccc(N(C)c3ccccn3)cc2)c2ccccc21 | / | 0 | 2 | 26* | -1 | / | 27*
C/C(=N\NC(=O)c1cc([N+](=O)[O-])cc([N+](=O)[O-])c1)c1ccco1 | -3 | 9 | 0 | 18* | 5 | 3 | 4
COc1ccc(-c2cc(C(F)(F)F)nc(N3CCCCC3)n2)cc1OC | 1 | -2 | 5 | 19* | 2 | 2 | -4
CSCc1ccc(C(=O)OCC(=O)NC2CCCC2)o1 | / | 4 | -6 | 2 | -5 | -1 | /
Cc1[nH]n(-c2ccccc2)c(=O)c1/C=N/NC(=O)c1cccc([N+](=O)[O-])c1 | 1 | -10 | -5 | 20* | 10 | 5 | -1
O=C(CN1C(=O)NC(CCc2ccccc2)C1=O)Nc1ccccc1C(F)(F)F (centres undefined) | 0 | 1 | -8 | 6 | -12 | -8 | /
CCCCNc1c(-c2cccc(-c3ccc(OC)cc3)c2)nc2cc(C)ccn12 | 2 | -14 | 0 | 22* | 29 | 13 | 15
O=C1[C@@H]2CSCN2C(=O)CN1Cc1ccccc1F | 4 | 0 | 2 | 19* | 0 | -1 | 3
COC(=O)C1CCCCN1C(=O)c1ccc2oc(Cc3ccccc3)nc2c1 (centres undefined) | / | -4 | -6 | -4 | -1 | -1 | /
Cc1nc(N2CCN(c3ccccn3)CC2)c2c(C)c(C(=O)Nc3c(C)cc(Br)cc3C)sc2n1 | 0 | 14 | 6 | 17* | -10 | -8 | -19
Cc1cc(C)nc(SCC(=O)Nc2ccccc2[N+](=O)[O-])n1 | -1 | 8 | 3 | 5 | -5 | 5 | /
Cc1c(NC(=S)NC(=O)C(c2ccccc2)c2ccccc2)cccc1C(=O)O | -1 | 7 | 2 | 17* | 4 | -1 | -4
CC1NC(=O)c2cc3ccccc3cc2-n2c1nc1ccc(F)cc1c2=O (centres undefined) | / | -4 | 2 | -4 | -2 | -4 | /
Nc1ncnc2c1ncn2C1OC(C(=O)NC2CC2)C(O)C1O (centres undefined) | 1 | -7 | 0 | -1 | 4 | 5 | /
COc1cc(OC)c(NC(=O)N2CCOCC2)cc1Cl | / | -2 | -4 | 25* | 0 | 3 | 2
Cn1ncc2nnn(-c3ccccc3)c(=O)c21 | -2 | 0 | 0 | -7 | 1 | 0 | /
O=C(N/N=C\c1ccccn1)c1cccc(C(=O)N/N=C\c2ccccn2)n1 | 2 | -1 | 18 | 21* | -5 | -2 | 21*
SMILES | PAD4 FP inh | TDP2 absorb | TCR-CD3 inh | SIAE primary | ABHD4 inh | HTRA1 inhibitor | SIAE confirm
CCS(=O)(=O)Nc1ccc2c(c1)C(=O)N(C)[C@@H]1CC[C@H](CC(=O)NCCCN3CCOCC3)O[C@H]1CO2 | / | -10 | / | 18* | -4 | / | 19*
O=C(NNC(=O)c1ccc2c(=O)n3c(nc2c1)CCC3)c1ccc(F)cc1 | -3 | 3 | -1 | 23* | 2 | 2 | 3
CCCCc1c(-c2ccccc2OC)ncn1Cc1cccc(OC)c1 | / | -1 | 3 | 20* | 2 | / | -4
CCCN(CCC)Cc1c(C(=O)N/N=C/c2ccco2)nnn1-c1nonc1N | 3 | 0 | -3 | 17* | 2 | -19 | 5
COC(=O)[C@]12C[C@H](CC(=O)NCCCN3CCCC3=O)C(=O)N(Cc3ccccc3)C1=C[C@H](C(C)C)O[C@@H]2C1CC1 | / | 2 | 7 | 20* | 3 | / | -3
N#CCCN(Cc1ccccc1)C(C(=O)NC1CCCCC1)C1CC1 (centres undefined) | / | 1 | -5 | 2 | 8 | / | /
Brc1ccc(-c2csc(Nc3nc(-c4ccc(Br)cc4)cs3)n2)cc1 | -3 | -8 | -7 | 42* | 7 | -12 | 11
COC(=O)Cc1c(O)ccn(CCc2c[nH]c3ccccc23)c1=O | 1 | 4 | 6 | 0 | 2 | 5 | /
O=C(NCc1ccncc1)c1cccc(S(=O)(=O)N2CCc3ccccc32)c1 | 3 | 1 | 5 | 0 | -6 | -3 | /
CCCCN(C(=O)c1cccc(-n2cccc2)c1)c1c(N)n(CCC)c(=O)[nH]c1=O | 4 | 2 | 9 | 1 | 3 | -6 | /
O=C(CC1SC(=O)N(c2ccccc2)C1=O)Nc1ccccc1 (centres undefined) | -8 | -12 | -7 | 26* | 2 | 0 | 1
CC1=C(C(=O)N(C(C)C)C(C)C)CC(CC(=O)NCCN2CCOCC2)C(=O)N1Cc1ccccc1 (centres undefined) | / | 6 | 1 | 0 | 11 | 2 | /
COc1ccc2c(c1)-c1nc(NC(=O)c3cccs3)sc1CC2 | -6 | -3 | 0 | -13 | 3 | -31 | /
Cc1cc(NC(=O)COc2ccccc2)n(-c2ccccc2)n1 | -4 | 4 | -4 | -4 | 3 | -1 | /
CCOc1ccc2nc(SCC(=O)NCc3ccc(OC)c(OC)c3)[nH]c2c1 | -5 | -4 | -6 | -2 | -1 | 2 | /
Cc1cccc(C)c1NC(=O)NS(=O)(=O)c1ccccc1 | / | -1 | 2 | -6 | -6 | 5 | /
Cn1c2ccccc2c2nnc(SCC(=O)Nc3cccc(C(=O)O)c3)nc21 | 3 | -4 | 5 | -8 | -23 | -1 | /
